In PMC5132079 (Clinical Pharmacology in Drug Development, 2016):
Entries after “also recorded” stand apart in the source; their conditions may differ. Read-outs that look alike come from different tables or passages of the source.

Experiments:
healthy subjects = assay: Safety assessments; format: in vivo, human; settings: for Alanine aminotransferase increased / Any adverse event / Blood creatine phosphokinase increased / Dermatitis contact / Headache / Nausea: safety population
Method in brief: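 Healthy adults aged 18–55 were crossed over between test compound (150 mg every 12 h ×3), placebo and a positive control, with ≥21-day washouts. Monitoring ran throughout and covered adverse events, laboratory tests, vital signs and physical examinations. Semisupine 12-lead safety ECGs were taken at 0, 3, 12 and 15 h on day 1, at 0 and 3 h on day 2, and at 24 h on day 3. Summaries were descriptive.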

UGT1A1, UGT1A9 = settings: to inactive glucuronide metabolites; cited from earlier work
[1] = cited from earlier work
[2] = system: QTcF in clinical study subjects; settings: 8 phase 1/2a studies, n = 245 subjects, cited from earlier work
[3] = system: UGT and cytochrome P450 (CYP) enzymes; settings: in vitro; cited from earlier work
[4] = cited from earlier work; remark: listed apart in the source
[5] = Drug exposure in monkey cardiovascular study; format: in vivo; settings: 1000 mg/kg in monkeys vs 150 mg every 12 hours × 3 doses in humans
HIV-1 = settings: oral cabotegravir, early clinical studies; cited from earlier work
[6] = monkeys, 1000 mg/kg; nonclinical study; cited from earlier work
hERG channel = settings: 5.28 μM [2.14 μg/mL]; HEK 293 cells; nonclinical studies; cited from earlier work
[7] = single dose 150 mg; ref unpublished data; cited from earlier work
[8] = Plasma cabotegravir pharmacokinetics after third dose; format: in vivo; settings: human, po, 150 mg; for AUC(0-t) / Tmax: oral 150 mg every 12 hours × 3 doses; for Tmax: median (range)
Method in brief: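 Healthy adults took oral test compound 150 mg (5 × 30-mg tablets) every 12 h for 3 doses, fasting ≥6 h before and 4 h after the third dose. Plasma was sampled predose and 0.5–24 h after the day-2 dose. Samples were protein-precipitated and run on HPLC-MS/MS (TurboIonSpray, MRM), range 25–25 000 ng/mL. Noncompartmental analysis gave Cmax, Tmax, AUC0–12 and AUC0–24.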

[9] = Previous single-dose cabotegravir 150 mg pharmacokinetic study; format: in vivo, human
[10] = system: QTcF interval in healthy subjects; assay: Thorough QT study, continuous Holter monitoring, time-matched ΔΔQTcF; format: in vivo, human; settings: for time of maximum effect of ΔΔQTcF: after dosing on day 2
Method in brief: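 3-period crossover: test compound 150 mg orally every 12 h ×3, placebo, or single 400-mg fluoroquinolone positive control; ≥21-day washouts. Continuous 12-lead 1000-Hz Holter; day −1 24-h baseline. Triplicate ECGs extracted 0.5–24 h after day-2 dose, lead II, blinded central reader; QT Fridericia-corrected; time-matched placebo-subtracted change (ΔΔQTcF) by repeated-measures ANCOVA with 90% CIs; concentration relation via linear mixed-effects model.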

[11] = system: unrestrained male monkeys; settings: nonclinical study, cited from earlier work
QTc in healthy subjects = settings: randomized, placebo-controlled study of 20 healthy subjects; cited from earlier work
cardiac repolarization = settings: prior studies; cited from earlier work
[12] = 150 mg every 12 hours × 3 doses
[13] = supratherapeutic dose, 150 mg every 12 hours × 3 doses
[14] = single dose 150 mg, extrapolation from 30-mg data
[15] = cabotegravir 150 mg every 12 hours × 3 doses
[16] = linear mixed-effects PK/pharmacodynamic model
[17] = single dose 1000 mg/kg, within the first 2 hours of dosing

C[C@H]1CO[C@@H]2Cn3cc(C(=O)NCc4ccc(F)cc4F)c(=O)c(O)c3C(=O)N12 [Cabotegravir]
clinical laboratory values, vital signs, or safety ECG results (healthy subjects; [12]): No clinically significant trends
serious or grade 3 or 4 adverse events (healthy subjects; [12]): no serious or grade 3 or 4 adverse events
Alanine aminotransferase increased (healthy subjects; cabotegravir 150 mg (n = 40)): 1 (3) n (%)
Any adverse event (healthy subjects; cabotegravir 150 mg (n = 40)): 13 (33) n (%)
Blood creatine phosphokinase increased (healthy subjects; cabotegravir 150 mg (n = 40)): 0 n (%)
Dermatitis contact (healthy subjects; cabotegravir 150 mg (n = 40)): 6 (15) n (%)
Headache (healthy subjects; cabotegravir 150 mg (n = 40)): 1 (3) n (%)
Nausea (healthy subjects; cabotegravir 150 mg (n = 40)): 0 n (%)
Dermatitis contact (healthy subjects; cabotegravir 150 mg (n = 40), listed as cabotegravir): 6 n (%)
tolerability (healthy subjects; [13]): well tolerated
metabolic pathway (UGT1A1, UGT1A9): metabolized via UDP‐glucuronosyltransferase (UGT) 1A1, with a secondary contribution from UGT1A9
dose proportionality of pharmacokinetics ([1]; 10 to 60 mg, previous work): dose‐proportional manner from 10 to 30 mg, but in a less than proportional manner from 30 to 60 mg
plasma half-life ([1]; oral cabotegravir): 40 h
dose proportionality of AUC(0–t), Cmax, Cτ, and Cmin ([1]; repeated administration for 14 days): Dose‐proportional increases
overall mean difference in QTcF change from baseline between cabotegravir and placebo ([2]; 2540 postdose ECGs): –2.9 milliseconds
subjects with QTcF ≥ 480 milliseconds or change from baseline in QTcF of >60 milliseconds [2]: no subject
inhibition or induction of UGT and cytochrome P450 (CYP) enzymes [3]: has not been shown to inhibit or induce
Cmax at steady state ([4]; clinically therapeutic dose 30 mg once daily): 7500 ng/mL
Cmax ([4]; repeat administration of 30 mg once daily in HIV-infected subjects): 7490 ng/mL
drug exposure (Cmax) in monkeys relative to present study [5]: 3 fold
antiretroviral activity (HIV-1): potent antiretroviral activity
tolerability (HIV-1): generally well tolerated
Cmax [6]: 67000 ng/mL
effects on hERG channel tail current (hERG channel): no different than those observed with vehicle
geometric mean Cmax [7]: 10400 ng/mL
geometric mean plasma AUC0–∞ [7]: 418 µg·h/mL
median time to Cmax (Tmax) [7]: 2.5 h
AUC(0-t) ([8]; both, AUC0–12, geometric mean (CV,%) [90%CI], all subjects (n = 40)): 217 µg·h/mL
AUC(0-t) ([8]; both, AUC0–24, geometric mean (CV,%) [90%CI], all subjects (n = 40)): 386 µg·h/mL
Tmax ([8]; both, all subjects (n = 40)): ~2 h
Cmax ([8]; female): 25100 ng/mL
AUC(0-t) ([8]; female, AUC0–12, geometric mean (CV,%) [90%CI], women (n = 9)): 234 µg·h/mL
AUC(0-t) ([8]; female, AUC0–24, geometric mean (CV,%) [90%CI], women (n = 9)): 409 µg·h/mL
Tmax ([8]; female, women (n = 9)): 2 h
Cmax ([8]; male): 21900 ng/mL
AUC(0-t) ([8]; male, AUC0–12, geometric mean (CV,%) [90%CI], men (n = 31)): 213 µg·h/mL
AUC(0-t) ([8]; male, AUC0–24, geometric mean (CV,%) [90%CI], men (n = 31)): 380 µg·h/mL
Tmax ([8]; male, men (n = 31)): 2 h
geometric mean Cmax higher than after repeat 30 mg once daily ([9]; single dose 150 mg vs 30 mg once daily in HIV-infected subjects): 39%
predicted AUC0–∞ [9, 14]: 870 µg·h/mL
predicted Cmax [9, 14]: 21200 ng/mL
time of maximum effect of ΔΔQTcF [10]: 8 h
point estimate for ΔΔQTcF at any point [10, 15]: ≤ 5 milliseconds
subjects with QTcF value > 450 milliseconds [10, 15]: not associated with any instances
subjects with changes from baseline in QTcF of >30 milliseconds [10, 15]: none of the subjects
ΔΔQTcF, mean ± SE ([10]; cabotegravir 150 mg every 12 hours × 3 doses minus placebo, 1 h): -0.37 ± 1.74 ms
ΔΔQTcF, mean ± SE ([10]; cabotegravir 150 mg every 12 hours × 3 doses minus placebo, 2 h): 0.44 ± 1.83 ms
ΔΔQTcF, mean ± SE ([10]; cabotegravir 150 mg every 12 hours × 3 doses minus placebo, 3 h): -0.62 ± 1.69 ms
ΔΔQTcF, mean ± SE ([10]; cabotegravir 150 mg every 12 hours × 3 doses minus placebo, 4 h): -0.37 ± 1.53 ms
ΔΔQTcF, mean ± SE ([10]; cabotegravir 150 mg every 12 hours × 3 doses minus placebo, 6.5 h): 0.50 ± 1.63 ms
ΔΔQTcF, mean ± SE ([10]; cabotegravir 150 mg every 12 hours × 3 doses minus placebo, 12 h): -0.34 ± 1.66 ms
ΔΔQTcF, mean ± SE ([10]; cabotegravir 150 mg every 12 hours × 3 doses minus placebo, 24 h): 1.13 ± 2.05 ms
upper limits of 2-sided 90% confidence intervals for ΔΔQTcF ([10]; cabotegravir 150 mg every 12 hours × 3 doses, all time points): < 10 milliseconds
subjects with QTcF value > 450 milliseconds ([10]; cabotegravir 150 mg every 12 hours × 3 doses, listed as cabotegravir): No subject
mean estimated intercept, ΔΔQTcF vs time-matched cabotegravir concentration [10, 16]: 1.382 milliseconds
relationship between cabotegravir plasma concentrations and ΔΔQTcF [10, 16]: no relationship; also recorded: no discernable concentration effect
effect on cardiac repolarization [10, 13]: no effect on cardiac repolarization
ECG waveform or interval changes ([11]; single dose 1000 mg/kg): no electrocardiogram (ECG) waveform or interval changes
transient increase in heart rate [11, 17]: ~20%
transient increase in mean arterial pressure [11, 17]: ~6%
cardiovascular effects ([11]; single doses of 8 and 25 mg/kg): no effects

COc1c(N2C[C@@H]3CCCN[C@@H]3C2)c(F)cc2c(=O)c(C(=O)O)cn(C3CC3)c12 [Moxifloxacin, moxifloxacin, reference compound]
Alanine aminotransferase increased (healthy subjects; moxifloxacin 400 mg (n = 36)): 0 n (%)
Any adverse event (healthy subjects; moxifloxacin 400 mg (n = 36)): 12 (33) n (%)
Blood creatine phosphokinase increased (healthy subjects; moxifloxacin 400 mg (n = 36)): 1 (3) n (%)
Dermatitis contact (healthy subjects; moxifloxacin 400 mg (n = 36)): 2 (6) n (%)
Headache (healthy subjects; moxifloxacin 400 mg (n = 36)): 2 (6) n (%)
Nausea (healthy subjects; moxifloxacin 400 mg (n = 36)): 2 (6) n (%)
Dermatitis contact (healthy subjects; moxifloxacin 400 mg (n = 36), listed as moxifloxacin): 2 n (%)
time of first peak of placebo-adjusted QTcF change from baseline (QTc in healthy subjects): 4 h
time of second increase in QTc (QTc in healthy subjects): 8 h
time of maximum effect of ΔΔQTcF [10]: 8 h
ΔΔQTcF, mean ± SE ([10]; moxifloxacin 400 mg single dose minus placebo, 0.5 h): 5.40 ± 2.05 ms
ΔΔQTcF, mean ± SE ([10]; moxifloxacin 400 mg single dose minus placebo, 1 h): 8.75 ± 1.79 ms
ΔΔQTcF, mean ± SE ([10]; moxifloxacin 400 mg single dose minus placebo, 2 h): 11.67 ± 1.88 ms
ΔΔQTcF, mean ± SE ([10]; moxifloxacin 400 mg single dose minus placebo, 3 h): 10.49 ± 1.73 ms
ΔΔQTcF, mean ± SE ([10]; moxifloxacin 400 mg single dose minus placebo, 4 h): 11.81 ± 1.57 ms
ΔΔQTcF, mean ± SE ([10]; moxifloxacin 400 mg single dose minus placebo, 6.5 h): 10.08 ± 1.68 ms
ΔΔQTcF, mean ± SE ([10]; moxifloxacin 400 mg single dose minus placebo, 8 h (maximum observed)): 13.03 ± 1.63 ms
ΔΔQTcF, mean ± SE ([10]; moxifloxacin 400 mg single dose minus placebo, 12 h): 7.79 ± 1.69 ms
ΔΔQTcF, mean ± SE ([10]; moxifloxacin 400 mg single dose minus placebo, 24 h): 6.53 ± 2.10 ms
lower limit of the 90%CI for ΔΔQTcF ([10]; moxifloxacin 400 mg, at several times): > 5 millisecond

C[C@@H]1CCO[C@H]2Cn3cc(C(=O)NCc4ccc(F)cc4F)c(=O)c(O)c3C(=O)N12 [dolutegravir]
effect on cardiac repolarization (cardiac repolarization): do not affect cardiac repolarization
